# SUMO Mot1 rescue: yeast Mot1-301 growth rescue at high temperature, primary screen, SUMOylation pathway inhibitor project, S. cerevisiae, ATP luminescence, 38.5C; S. cerevisiae Mot1-301 growth rescue; percent above DMSO median, 100 means doubled; growth rescue, % at 18.8 µM; 1% of 320,000 active; AID 2716, 2010;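 active means every valid replicate shows activation above 250% relative to neutral control wells; inactive means the rest, any valid replicate at or below 250%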;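 further: OY570 slx delta 5 strain wells were the positive control but not used for scaling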
# Cneo AK release: Cryptococcus neoformans cell lysis inducers, primary screen, AK release luminescence, single concentration | C. neoformans lysis, adenylate kinase release luminescence, 4 h; normalised: neutral wells 0, clomiphene wells 100 | AID 651654, 2012 | 0.2% of 360,000 active | lysis activity, % at 15 µM;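 active means mean lysis activity across replicates of at least 80%, whatever share of replicates individually reach that level; inactive means mean lysis activity below 80%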
#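 Material – log-phase Cryptococcus neoformans yeast cells · Input – 5 × 10^6 yeast cells/mL · Medium – fresh YPD growth medium · Doses – single compound concentration per well · Timing – static 4 h at 37 °C with compound, 1 h detection · Detection – adenylate kinase release luminescence · Read-out – signal increase indicating cell lysis · Control set – Clomiphene as positive lysis control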
# rRNA inh HTS: reduced GFP signal of wild-type E. coli, primary screen, bacterial rRNA inhibitor project, GFP/RFP fluorescence, OD600, single point; E. coli WT GFP vs humanized-ribosome RFP mutants, 24 h; hits give low values; DMSO median 0, no signal -100; GFP signal change (wild-type ribosome), % (concentration not given with the values); 1.6% of 350,000 active; AID 720706, 2013;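 active means significant combined selectivity score with lowered wild-type GFP, culture density cut under 30%, mutant RFP and density less affected; inactive means any of these conditions unmet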
# PglD inh: C. jejuni PglD acetyltransferase inhibitors, primary screen, biochemical, DTNB colorimetric, single point | purified PglD enzyme, DTNB colorimetric CoA detection | inhibition, % at 12.5 µM | 0.098% of 360,000 active; in the data active means inhibition above about 16%, passing the limit was not always enough
# CR mimetic SO: reduction of superoxide in aged yeast, primary screen, HTS; S. cerevisiae aged cells, superoxide DHE fluorescence; hits give low values; superoxide response (% of plate mean), % at 10 µM; 0.18% of 330,000 active;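 active means superoxide response under a set limit, about three screen SD below normal, cut at about 65% in these data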;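 further: yeast aged for seven days with compound at 30 °C before DHE staining; 100% = average MFI of all compound-treated wells on the plate with controls excluded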
# An asterisk follows results filed as active; . = no result shown. Most compounds without a hit are left out; they make up all but 2.2% or so of the library.
SMILES,SUMO Mot1 rescue,Cneo AK release,rRNA inh HTS,PglD inh,CR mimetic SO
Cn1ccsc1=NC(=O)c1ccc(Cl)cc1,80,.,-27*,.,100
CCN(CC)CC(=O)N1CCCC(C(=O)c2ccccc2OC)C1 (stereo not given),-4,-1,12,3,105
S=C(NCCc1c[nH]c2ccccc12)NC1CCCC1,3,.,-2,.,101
COc1cc(OC)cc(C(=O)N[C@H](C(=O)Nc2cccc(S(=O)(=O)N3CCCC3)c2)C(C)C)c1,720*,2,6,5,89
COc1ccc(C(=O)NCCc2cnc[nH]2)cc1OC,282*,16,12,-5,92
O=C(Cc1ccccc1)N1CC[C@@H]2[C@H]1c1cc(C#Cc3ccccc3)ccc1N[C@@H]2CO,.,-11,-2,1,.
CCn1cc(Br)c(C(=O)Nc2ccc(C(=O)OC(C)C)cc2)n1,-15,-6,-21*,-4,108
CCCN(C)C[C@H]1OCCCC[C@@H](C)Oc2ccc(NC(=O)NC(C)C)cc2C(=O)N([C@H](C)CO)C[C@@H]1C,.,1,5,1,.
CN1CCCC(OC(=O)c2cc(Cl)ccc2Cl)C1 (stereo not given),6,1,.,-1,95
C[C@@H]1CCCCO[C@@H](CN(C)S(=O)(=O)c2ccc(Cl)cc2)[C@H](C)CN([C@H](C)CO)C(=O)c2cc(NC(=O)NC3CCCCC3)ccc2O1,.,-5,4,-3,.
NCC[C@H]1CC[C@H](NC(=O)c2ccccc2F)[C@H](CO)O1,.,.,4,.,.
O=C(N[C@H]1C=C[C@@H](CC(=O)N2CCOCC2)O[C@@H]1CO)c1cccc(F)c1,.,-5,0,4,.
Cc1nn2c(NCCCn3ccnc3)cc(C(C)C)nc2c1-c1ccccc1,3,.,-45*,.,93
C[C@@H]1CN([C@H](C)CO)C(=O)c2cccc(N(C)C)c2O[C@H]1CN(C)C,.,-6,-2,1,.
Cc1c(Cl)cccc1NC(=S)N(Cc1cccs1)C1CCCC1,14,.,-22*,.,97
COc1ccc(Cl)cc1NC(=O)CNc1ccccc1CN(C)C1CCCCC1,-7,.,-34*,.,102
Cc1[nH]c2ccccc2c1/C=N/NC(=O)c1cccs1,3,.,-24*,.,94
O=C(C[C@H]1CC[C@@H]2[C@H](COC[C@H](O)CN2C(=O)Nc2ccc(Cl)c(Cl)c2)O1)NCc1ccc(Cl)c(Cl)c1,.,-6,-59,0,.
COCC(=O)N1[C@H](C(=O)Nc2ccccc2)[C@@H](CO)[C@@H]2Cn3c(ccc(-c4ccncc4)c3=O)[C@@H]21,.,1,2,1,.
NS(=O)(=O)c1ccc(NC(=O)c2ccc(S(=O)(=O)N3CCCCCC3)cc2)cc1,18,-1,-20*,-4,87
COc1ccc(NC(=S)N=Nc2c(O)[nH]c3ccccc23)cc1,7,-3,-47*,-8,102
CC(C#N)(Nc1ccc(Cl)cc1)c1cccnc1 (stereo not given),306*,5,.,-9,106
CCOc1ccc(N2C(=O)CC(Sc3nc(O)c(CC)c(=O)[nH]3)C2=O)cc1 (stereo not given),-9,0,-39*,1,92
O=C(c1ccccc1F)N1CC(=O)N2[C@H](C1)[C@@H](c1ccc(-c3ccccc3)cc1)[C@@H]2CO,.,.,8,.,.
N#Cc1ccccc1OCC(=O)Nc1cccc(S(=O)(=O)N2CCCC2)c1,-13,.,-9,.,95
SMILES,SUMO Mot1 rescue,Cneo AK release,rRNA inh HTS,PglD inh,CR mimetic SO
COc1cc(CNc2ccc(N3CCN(C(C)=O)CC3)cc2)ccc1OCc1ccc(F)cc1,23,.,-27*,.,101
COc1ccc(-c2csc(NC(=O)CC(NC(C)=O)c3ccccc3)n2)cc1OC (stereo not given),1,0,-28*,1,98
O=C(OCc1nnc(-c2ccccc2)o1)c1ccc(Br)o1,-12,-1,6,1,94
Cc1ccc(S(=O)(=O)N[C@H]2C=C[C@@H](CC(=O)N3CCC(Cc4ccccc4)CC3)O[C@H]2CO)cc1,.,85*,-1,1,.
S=c1[nH]nc(-c2cc(-c3ccccc3)n[nH]2)n1/N=C/c1cccc(Cl)c1,-3,.,-17*,.,103
O=C1NC(CCc2ccccc2)C(=O)N1CCOc1ccccc1 (stereo not given),56,.,-27*,.,100
CC(C)NC(=O)N(C)C[C@@H]1Oc2cc(C#CC3CC3)ccc2S(=O)(=O)N([C@H](C)CO)C[C@H]1C,.,-1,-7,1,.
CCc1cc2c(nc1CC)CCCN2S(=O)(=O)c1ccc(OC)cc1,.,.,-43,.,.
COc1ccc(CCNC(=O)c2cc(-c3cccs3)on2)cc1OC,-1,0,2,-1,98
Cc1c(OC(C(=O)O)c2ccccc2)ccc2c(-c3ccccc3)cc(=O)oc12 (stereo not given),9,.,-25*,.,104
O=S(=O)(c1ccccc1)N1CC2(C1)[C@@H](c1ccccc1)[C@@H](CO)N2CC1CC1,.,.,-8,.,.
CCCNC(=O)Nc1ccc2c(c1)C(=O)N(C)C[C@H](OC)[C@@H](C)CN(Cc1ccncc1)[C@H](C)CO2,.,-3,0,.,.
CCOc1cccc2sc(N(CCCN(C)C)C(=O)c3ccc(S(=O)(=O)N(C)Cc4ccccc4)cc3)nc12,-20,39,-39*,2,99
C/C(=N\NC(N)=O)c1ccc(-n2ccnc2)cc1,81,0,-16*,-6,111
COCCNC(=O)C(c1cccs1)N(Cc1ccccc1)C(=O)Cn1nnc2ccccc21 (stereo not given),284*,0,.,-1,103
Brc1ccc(-c2csc(-c3c[nH]c4ccccc34)n2)cc1,-5,0,.,-3,110
COc1cc2ccccc2cc1C(=O)N/N=C/c1ccc2c(c1)OCO2,34,-4,2,0,98
O=C(Cc1ccc(Cl)cc1Cl)Nc1ccncc1,61,3,-25*,1,94
COc1ccc(S(=O)(=O)Nc2cccc3c2O[C@@H](CN(C)CC2CCCCC2)[C@@H](C)CN([C@@H](C)CO)C3=O)cc1,.,14,2,-2,.
CO[C@@H]1CN(C)C(=O)c2cc(NC(C)=O)ccc2OC[C@H](C)N(Cc2cccnc2)C[C@H]1C,.,-1,1,6,.
Cc1cc2ccccn2c1C(=S)NC(=O)c1ccccc1,-1,11,.,0,80

# Source: PubChem
